Test results as given in ChEMBL document CHEMBL3399972, “Structure-activity relationships of a novel pyranopyridine series of Gram-negative bacterial efflux pump inhibitors” (Bioorg Med Chem, 2015).
Activity calls are given as the source filed them.

What was measured:
Escherichia coli [1] = assay: Inhibition of multidrug resistance efflux pump in Escherichia coli assessed as concentration required to reduce levofloxacin MIC by 4-fold by checkerboard assay
Escherichia coli [2] = assay: Inhibition of multidrug resistance efflux pump in wild-type Escherichia coli AB1157 assessed as concentration required to reduce piperacillin MIC by 4-fold by checkerboard assay
HeLa = assay: Cytotoxicity against human HeLa cells; type: cell-based
Escherichia coli [3] = assay: Antibacterial activity against Escherichia coli at 100 uM; type: functional, organism-based
Escherichia coli [4] = assay: Inhibition of lactose permease-dependent [3H]TMG uptake in Escherichia coli HN1157 up to 20 uM
Method in brief: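 Proton motive force probed in E. coli HN1157 by LacY permease-mediated accumulation of [methyl-3H] thiogalactopyranoside (stock 1 mCi/ml, 7 Ci/mmol), compounds tested at concentrations up to 20 µM.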

[5] = Metabolic stability in mouse liver microsomes assessed as compound remaining at 25 uM after 60 mins by HPLC analysis in presence of NADPH; type: ADME; details: read-out: Stability
Method in brief: (§1)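 Human or mouse liver microsomes at 0.5 mg/mL in 100 mM potassium phosphate pH 7.4 with 3 mM MgCl2, test compound 25 µM final, with or without (control) 2 mM NADPH; 37 °C for one hour, then stopped with equal volume acetonitrile containing 0.1% trifluoroacetic acid. Value: peak area with NADPH relative to no-NADPH control, as percent remaining.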

[6] = Metabolic stability in human liver microsomes assessed as compound remaining at 25 uM after 60 mins by HPLC analysis in presence of NADPH; type: ADME; details: read-out: Stability; method in brief: as §1
[7] = Inhibition of mouse liver microsome CYP3A4 at 3 uM after 10 mins by luminescence assay; type: ADME; details: microsomes
[8] = Aqueous solubility of the compound by nephlometric method; type: physicochemical
Method in brief: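 Maximum solubility in water, measured by nephelometry.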

| SMILES | INH (Escherichia coli [1]) | INH (Escherichia coli [2]) | CC50 (HeLa) | Activity (Escherichia coli [3]) | inhibition (Escherichia coli [4]) | remaining at 1 h, 25 µM [5] | remaining at 1 h, 25 µM [6] | inhibition (INH) [7] | solubility kinetic [8] |
| --- | --- | --- | --- | --- | --- | --- | --- | --- | --- |
| CC1CN(c2nc(SCCc3ccc(NC(=O)C(C)(C)C)cc3)c(C#N)c3c2COC(C)(C)C3)CC(C)O1 (centres undefined) | > 100 µM | > 100 µM | > 100 µM | inactive | – | – | – | – | – |
| CC1(C)Cc2c(C#N)c(SCCc3ccc(F)cc3)nc(N3CCOCC3)c2CO1 | 6.3 µM | 3.1 µM | 59 µM | inactive | – | – | – | – | – |
| COCCN1CCN(c2nc(SCCc3ccccc3F)c(C#N)c3c2COC(C)(C)C3)CC1 | 12.5 µM | 9.4 µM | 30.6 µM | inactive | – | – | – | – | – |
| CC(=O)Oc1cccc(CCSc2nc(N3CCOCC3)c3c(c2C#N)CC(C)(C)OC3)c1 | 1.6 µM | 1.6 µM | 48.3 µM | inactive | – | – | – | – | – |
| CN1CCN(c2nc(SCCc3ccccc3)c(C#N)c3c2COC(C)(C)C3)CC1 | 6.3 µM | 6.3 µM | 14.4 µM | inactive | – | – | – | – | – |
| CC1(C)Cc2c(C#N)c(SCCc3ccccc3)nc(N3CCCNCC3)c2CO1 | 12.5 µM | 12.5 µM | 20.3 µM | inactive | – | – | – | – | – |
| CN(C)c1nc(SCCc2ccccc2)c(C#N)c2c1COC(C)(C)C2 | > 100 µM | 9.4 µM | 57.4 µM | inactive | – | – | – | – | – |
| CC1(C)Cc2c(C#N)c(SCCc3coc4ccccc34)nc(N3CCOCC3)c2CO1 | > 100 µM | 6.3 µM | > 100 µM | inactive | – | – | – | – | – |
| CC1(C)Cc2c(C#N)c(S(=O)(=O)CCc3ccccc3)nc(N3CCOCC3)c2CO1 | > 100 µM | > 100 µM | – | inactive | – | – | – | – | – |
| CC1(C)Cc2c(C#N)c(SCc3ccccc3)nc(N3CCOCC3)c2CO1 | > 100 µM | > 100 µM | – | inactive | inactive | – | – | – | – |
| COCCN1CCN(c2nc(SCCc3cccc(OC)c3)c(C#N)c3c2COC(C)(C)C3)CC1 | 6.3 µM | 4.7 µM | 46.5 µM | inactive | – | – | – | – | – |
| COCCN1CCN(c2nc(SCCc3ccccn3)c(C#N)c3c2COC(C)(C)C3)CC1 | 12.5 µM | 3.1 µM | > 100 µM | inactive | – | 3% | 0% | 14% | ≥ 100 µM |
| N#Cc1c(SCCc2ccccn2)nc(N2CCOCC2)c2c1CCOC2 | > 100 µM | > 100 µM | – | inactive | – | – | – | – | – |
| CC1(C)Cc2c(C#N)c(SCCc3ccccc3)nc(N3CCCC3)c2CO1 | > 100 µM | > 100 µM | 20.2 µM | inactive | – | – | – | – | – |
| COCCN1CCN(c2nc(SCCc3cccnc3)c(C#N)c3c2COC(C)(C)C3)CC1 | > 100 µM | 25 µM | > 100 µM | inactive | – | – | – | – | – |
| COCCN1CCN(c2nc(SCCOc3ccccc3)c(C#N)c3c2COC(C)(C)C3)CC1 | > 100 µM | 12.5 µM | 33.9 µM | inactive | – | – | – | – | – |
| CC1CN(c2nc(SCCc3ccccc3)c(C#N)c3c2COC(C)(C)C3)CC(C)O1 (centres undefined) | – | – | > 100 µM | inactive | – | – | – | – | – |
| CC1(C)Cc2c(C#N)c(SCCc3cccc(C#N)c3)nc(N3CCOCC3)c2CO1 | 12.5 µM | 3.9 µM | > 100 µM | inactive | – | – | – | – | – |
| CCN(CC)c1nc(SCCc2ccccc2)c(C#N)c2c1COC(C)(C)C2 | > 100 µM | 6.3 µM | 38.2 µM | inactive | – | – | – | – | – |
| CC1(C)Cc2c(C#N)c(SCCc3cccnc3)nc(N3CCOCC3)c2CO1 | 25 µM | 3.1 µM | > 100 µM | inactive | – | – | – | – | – |
| CN1CCCN(c2nc(SCCc3ccccc3)c(C#N)c3c2COC(C)(C)C3)CC1 | 12.5 µM | 25 µM | 16.4 µM | inactive | – | – | – | – | – |
| N#Cc1c(SCCc2ccccc2)nc(N2CCOCC2)c2c1CCOC2 | > 100 µM | > 100 µM | – | inactive | – | – | – | – | – |
| CC1(C)Cc2c(C#N)c(SCCc3c[nH]c4ccccc34)nc(N3CCOCC3)c2CO1 | 12.5 µM | 2.4 µM | 44.8 µM | inactive | – | – | – | – | – |
| CC1(C)Cc2c(C#N)c([S+]([O-])CCc3ccccc3)nc(N3CCOCC3)c2CO1 (centres undefined) | > 100 µM | > 100 µM | – | inactive | – | – | – | – | – |
